ChEMBL document CHEMBL2321668, “Aromatic bis-N-hydroxyguanidinium derivatives: synthesis, biophysical, and biochemical evaluations” (J Med Chem, 2013)
Structures can show the parent of a compound that is named as a salt. Active and inactive are the calls of the source. The calls are words filed in the database; no cut-off is given here.

Key:
HL-60 [1] = test: Cell cycle arrest in human HL60 cells assessed as accumulation at Gn phase at 50 uM by flow cytometric analysis; assay type: functional, cell-based; conditions: TDE = time-dependent effect
HL-60 [2] = test: Cell cycle arrest in human HL60 cells assessed as accumulation at G2/M phase at 50 uM by flow cytometric analysis; assay type: functional, cell-based; conditions: TDE = time-dependent effect
HL-60 [3] = test: Cell cycle arrest in human HL60 cells assessed as accumulation at S phase at 50 uM by flow cytometric analysis; assay type: functional, cell-based; conditions: TDE = time-dependent effect
HL-60 [4] = test: Cell cycle arrest in human HL60 cells assessed as accumulation at G0/G1 phase at 50 uM by flow cytometric analysis; assay type: functional, cell-based; conditions: TDE = time-dependent effect
HL-60 [5] = test: Cell cycle arrest in human HL60 cells assessed as accumulation at preG1 phase at 50 uM by flow cytometric analysis; assay type: functional, cell-based; conditions: TDE = time-dependent effect
HL-60 [6] = test: Cell cycle arrest in human HL60 cells assessed as accumulation at Gn phase at 50 uM after 72 hrs by flow cytometric analysis (reference value: 3.43 +/- 0.48%); assay type: functional
HL-60 [7] = test: Cell cycle arrest in human HL60 cells assessed as accumulation at S phase at 50 uM after 72 hrs by flow cytometric analysis (reference value: 23.58 +/- 1.38%); assay type: functional
HL-60 [8] = test: Cell cycle arrest in human HL60 cells assessed as accumulation at G0/G1 phase at 50 uM after 72 hrs by flow cytometric analysis (reference value: 59.5 +/- 1.50%); assay type: functional
HL-60 [9] = test: Cell cycle arrest in human HL60 cells assessed as accumulation at preG1 phase at 50 uM after 72 hrs by flow cytometric analysis (reference value: 2.21 +/- 0.57%); assay type: functional
HL-60 [10] = test: Cell cycle arrest in human HL60 cells assessed as accumulation at Gn phase at 50 uM after 48 hrs by flow cytometric analysis (reference value: 3.02 +/- 0.56%); assay type: functional
HL-60 [11] = test: Cell cycle arrest in human HL60 cells assessed as accumulation at G2/M phase at 50 uM after 48 hrs by flow cytometric analysis (reference value: 11.35 +/- 1.05%); assay type: functional
HL-60 [12] = test: Cell cycle arrest in human HL60 cells assessed as accumulation at S phase at 50 uM after 48 hrs by flow cytometric analysis (reference value: 24.29 +/- 1.37%); assay type: functional
HL-60 [13] = test: Cell cycle arrest in human HL60 cells assessed as accumulation at preG1 phase at 50 uM after 48 hrs by flow cytometric analysis (reference value: 1.41 +/- 0.32%); assay type: functional
HL-60 [14] = test: Cell cycle arrest in human HL60 cells assessed as accumulation at G0/G1 phase at 50 uM after 48 hrs by flow cytometric analysis (reference value: 58.77 +/- 2.33%); assay type: functional
HL-60 [15] = test: Cell cycle arrest in human HL60 cells assessed as accumulation at Gn phase at 50 uM after 24 hrs by flow cytometric analysis (reference value: 2.96 +/- 0.79%); assay type: functional
HL-60 [16] = test: Cell cycle arrest in human HL60 cells assessed as accumulation at G2/M phase at 50 uM after 24 hrs by flow cytometric analysis (reference value: 16.73 +/- 0.59%); assay type: functional
HL-60 [17] = test: Cell cycle arrest in human HL60 cells assessed as accumulation at S phase at 50 uM after 24 hrs by flow cytometric analysis (reference value: 24.46 +/- 1.15%); assay type: functional
HL-60 [18] = test: Cell cycle arrest in human HL60 cells assessed as accumulation at G0/G1 phase at 50 uM after 24 hrs by flow cytometric analysis (reference value: 56.05 +/- 1.40%); assay type: functional
HL-60 [19] = test: Cell cycle arrest in human HL60 cells assessed as accumulation at preG1 phase at 50 uM after 24 hrs by flow cytometric analysis (reference value: 0.81 +/- 0.11%); assay type: functional
HL-60 [20] = test: Cell cycle arrest in human HL60 cells assessed as accumulation at G2/M phase at 50 uM after 72 hrs by flow cytometric analysis (reference value: 10.53 +/- 0.81%); assay type: functional
[21] = Cytotoxicity against human Kelly cells assessed as reduction in cell viability 30 uM after 72 hrs by Alamar blue assay; assay type: functional
How it was run: (§1)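 Kelly neuroblastoma cells in RPMI/10% FBS, 6000/well, were preincubated 24 h, then given a 1:100 dilution of aqueous stocks (1% ddH2O vehicle) for 72 h at 37 °C. AlamarBlue was added for 4.5 h in the dark and fluorescence read at 544/590 nm. Viability is blank-corrected and given as % of vehicle. IC50 comes from a sigmoidal fit. Triplicate wells, at least three experiments.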

[22] = Cytotoxicity against human Kelly cells assessed as reduction in cell viability 40 uM after 72 hrs by Alamar blue assay; assay type: functional; how it was run: as §1
[23] = Cytotoxicity against human Kelly cells assessed as reduction in cell viability 50 uM after 72 hrs by Alamar blue assay; assay type: functional; how it was run: as §1
[24] = Cytotoxicity against human Kelly cells assessed as reduction in cell viability 100 uM after 72 hrs by Alamar blue assay; assay type: functional; how it was run: as §1
MCF7 [25] = test: Cytotoxicity against human MCF7 cells assessed as reduction in cell viability at 100 uM after 72 hrs by Alamar blue assay; assay type: functional
How it was run: (§2)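 MCF-7 cells in MEM/10% FBS with nonessential amino acids, 10,000/well, were preincubated 24 h, then treated for 72 h at 37 °C with a 1:100 dilution of aqueous stocks (1% ddH2O vehicle). AlamarBlue was added for 4.5 h in the dark and fluorescence read at 544/590 nm. Viability is blank-corrected and given as % of vehicle. IC50 comes from a sigmoidal dose–response fit. Triplicate wells, at least three experiments.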

[26] = Cytotoxicity against human Kelly cells assessed as reduction in cell viability after 72 hrs by Alamar blue assay; assay type: functional, cell-based; how it was run: as §1
MCF7 [27] = test: Cytotoxicity against human MCF7 cells assessed as reduction in cell viability after 72 hrs by Alamar blue assay; assay type: functional, cell-based; conditions: MCF7, 72 h; how it was run: as §2
HL-60 [28] = test: Cytotoxicity against human HL60 cells assessed as reduction in cell viability after 72 hrs by Alamar blue assay; assay type: functional, cell-based; conditions: HL-60, 72 h
How it was run: (§3)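 HL-60 cells in log phase, 4 × 10^4 cells/well in RPMI/10% FBS, were treated with a 1:100 dilution of aqueous stocks (1% ddH2O vehicle), final 1–100 μM, for 72 h at 37 °C. AlamarBlue was added for 4.5 h in the dark and fluorescence read at 544/590 nm. Viability is blank-corrected and given as % of vehicle. IC50 comes from sigmoidal dose–response fits. Triplicate wells, at least three experiments.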

Salmonidae = test: Binding affinity to salmon sperm DNA assessed as change in melting temperature at 15 uM by thermal denaturation assay
HL-60 [29] = test: Cytotoxicity against human HL60 cells assessed as reduction in cell viability at 100 uM after 72 hrs by Alamar blue assay; assay type: functional, cell-based; how it was run: as §3
DNA = test: Binding affinity to calf thymus DNA assessed as change in melting temperature; assay type: nucleic-acid assay; conditions: Bos taurus
[30] = Dissociation constant, pKa of the compound; assay type: physicochemical
[31] = Binding affinity to poly(dA-dT)2 (unknown origin) assessed as change in melting temperature

Cl.N/C(=N\O)Nc1ccc(Sc2ccc(N/C(N)=N/O)cc2)cc1
Activity (HL-60 [1]): tde
Activity (HL-60 [2]): tde
Activity (HL-60 [3]): tde
Activity (HL-60 [4]): tde
Activity (HL-60 [5]): tde
Activity (HL-60 [6]): 2.1%
Activity (HL-60 [7]): 15.99%
Activity (HL-60 [8]): 44.8%
Activity (HL-60 [9]): 22.2%
Activity (HL-60 [10]): 1.94%
Activity (HL-60 [11]): 10.78%
Activity (HL-60 [12]): 21.71%
Activity (HL-60 [13]): 6.44%
Activity (HL-60 [14]): 56.62%
Activity (HL-60 [15]): 2.35%
Activity (HL-60 [16]): 14.57%
Activity (HL-60 [17]): 25.85%
Activity (HL-60 [18]): 55.9%
Activity (HL-60 [19]): 1.53%
Activity (HL-60 [20]): 14.54%
Activity [21]: 79.4%
Activity [22]: 93.9%
Activity [23]: 95%
Activity [24]: 96.8%
Activity (MCF7 [25]): 23.1%
IC50 [26]: 8.6 µM
IC50 (MCF7 [27]): > 100 µM
IC50 (HL-60 [28]): 46.4 µM
ΔTm (Salmonidae): 1 °C

N/C(=N\O)Nc1ccc(C(=O)c2ccc(N/C(N)=N/O)cc2)cc1
Activity (HL-60 [29]): inactive
IC50 (HL-60 [28]): > 100 µM
ΔTm (Salmonidae): 0 °C

Cl.N/C(=N\O)Nc1ccc(Cc2ccc(N/C(N)=N/O)cc2)cc1
Activity (MCF7 [25]): 29.8%
IC50 (MCF7 [27]): > 100 µM
IC50 (HL-60 [28]): 71.3 µM
ΔTm (Salmonidae): 0 °C

N/C(=N\O)Nc1ccc(CCc2ccc(N/C(N)=N/O)cc2)cc1
ΔTm (Salmonidae): 0 °C

N/C(=N\O)c1ccc(OCCCCCOc2ccc(/C(N)=N/O)cc2)cc1
ΔTm (DNA): 0.2 °C

Cl.N/C(=N\O)Nc1ccc(Oc2ccc(N/C(N)=N/O)cc2)cc1
Activity [21]: 76.2%
Activity [22]: 86.4%
Activity [23]: 89.9%
Activity [24]: 95.8%
Activity (MCF7 [25]): 53%
IC50 [26]: 12.2 µM
IC50 (MCF7 [27]): 45.2 µM
IC50 (HL-60 [28]): 65.5 µM
pKa [30]: 8.3
ΔTm (Salmonidae): 1 °C

N=C(N)c1ccc(-c2ccc(-c3ccc(C(=N)N)cc3)o2)cc1 [FURAMIDINE HYDROCHLORIDE]
ΔTm [31]: 26.2 °C
IC50 [26]: 27.4 µM
IC50 (MCF7 [27]): 92.8 µM
IC50 (HL-60 [28]): 77.6 µM
pKa [30]: 10.4

N/C(=N\O)Nc1ccc(NC(=O)c2ccc(N/C(N)=N/O)cc2)cc1
ΔTm (Salmonidae): 1 °C

N=C(N)c1ccc(OCCCCCOc2ccc(C(=N)N)cc2)cc1
ΔTm (DNA): 10.7 °C
